SMILES strings stand for the structures.

The assay concerns the target T1, UniProt Q7TRX0.
T1 sequence (whole entry): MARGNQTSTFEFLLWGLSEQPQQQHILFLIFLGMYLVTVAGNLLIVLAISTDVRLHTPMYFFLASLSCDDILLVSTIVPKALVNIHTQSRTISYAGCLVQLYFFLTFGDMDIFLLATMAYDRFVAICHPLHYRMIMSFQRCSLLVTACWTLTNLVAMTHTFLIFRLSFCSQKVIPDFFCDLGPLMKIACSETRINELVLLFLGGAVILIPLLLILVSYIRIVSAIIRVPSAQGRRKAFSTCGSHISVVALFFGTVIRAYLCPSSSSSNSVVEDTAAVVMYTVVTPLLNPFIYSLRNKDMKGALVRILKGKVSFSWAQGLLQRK
Particulars: stereoisomer not certain. The gist of the method:
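Values were gathered from published papers (main text and supplementary material), with extra details requested from the original authors when needed, and checked for typos and inconsistencies. Each receptor–molecule pair is called responsive (active) if the original authors judged the measured signal statistically different from baseline, and non-responsive (inactive) otherwise. Assay methods varied by source, often transient mammalian cell-line luciferase assays. Recorded details include cell line, G-protein, co-transfected protein and tags.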
With `Cc1c(C)c(C)c(C=O)c(C)c1C`, the “odorant receptor agonist call” value was “inactive”.
`CCCCCCCCOC=O`: the “odorant receptor agonist call” value was “inactive”.
`CCN(CC)CC`: the “odorant receptor agonist call” value is “inactive”.
Under `CCc1ccc(O)cc1` stands “inactive”; under `CNc1ccccc1C(=O)OC`, “inactive”.
In the case of `CC(=O)C=CC1=C(C)CCCC1(C)C`, the “odorant receptor agonist call” value was “inactive”.
As to `CC(=O)OCc1ccc2c(c1)OCO2`, the “odorant receptor agonist call” value was “inactive”.
As for `COc1nccnc1C(C)C`, the “odorant receptor agonist call” value was “inactive”.
Take `C=C(C)C1CCC2(C)OC2C1` (stereo not drawn): the “odorant receptor agonist call” value is “inactive”.
As to `CCOC(=O)CC(C)C`, the “odorant receptor agonist call” value is “inactive”.
For the compound `Cc1ccc(C(C)C)cc1`, the “odorant receptor agonist call” value was “inactive”.
Regarding `CCCCCCCCCC=CC=O`, the “odorant receptor agonist call” value was “inactive”.
Under `Cc1ccccc1OC(=O)C(C)C` stands “inactive”; under `CCc1ncc(C)nc1CC`, “inactive”; under `CC=Cc1ccc(OC)cc1`, “inactive”.
With `CCC(C)O` (stereo not drawn) the entry was “inactive”; with `CCCO`, “inactive”.
For the compound `OCC=Cc1ccccc1`, the “odorant receptor agonist call” value is “inactive”.
On to `CC=C(C)C=O`, for which the “odorant receptor agonist call” value was “inactive”.
For the compound `C1CCOC1`, the “odorant receptor agonist call” value is “inactive”.
In the case of `CC(C)=C1CCC(C)CC1=O` (stereo not drawn), the “odorant receptor agonist call” value was “inactive”.
As to `COc1nccnc1C`, the “odorant receptor agonist call” value was “inactive”.
As for `COC(OC)c1ccccc1`, the “odorant receptor agonist call” value is “inactive”.
With `CC(C)CCN` the entry was “inactive”; with `O=C(OCc1ccccc1)c1ccccc1O`, “inactive”; with `Cc1ccc(C(C)C)c(O)c1`, “inactive”.
For the compound `CSSCc1ccco1`, the “odorant receptor agonist call” value is “inactive”.
On to `O=C(O)C1CCC1`, for which the “odorant receptor agonist call” value was “inactive”.
As for `CC=CC(=O)C1=C(C)CCCC1(C)C`, the “odorant receptor agonist call” value is “inactive”.
`C=CC(C)=CCC=C(C)CCC=C(C)C`: the “odorant receptor agonist call” value was “inactive”.
Under `CC(=O)OCCc1ccccc1` stands “inactive”; under `OCCc1ccccc1`, “inactive”.
As to `C=C(C)C1CCC(C)C(O)C1` (stereo not drawn), the “odorant receptor agonist call” value is “inactive”.

These data come from the M2OR odorant receptor database.
